Tests used:
[1] = target: Prostaglandin F2-alpha receptor (Mus musculus, UniProt P43117); test: Displacement of [3H]PGF2alpha from mouse prostanoid FP receptor expressed in CHO cells after 60 mins by liquid scintillation counting; type: cell-based
Procedure, shortened: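 CHO-mFP membranes were incubated with 2.5 nM [3H]PGF2α and varied test concentrations in 10 mM KH2PO4–KOH, 1 mM EDTA, 10 mM MgCl2, 100 mM NaCl, pH 6.0, for 60 min at room temperature. Samples were then filtered on GF/B, washed with ice-cold phosphate/NaCl buffer, and counted by scintillation. IC50 came from the regression curve, and Ki = IC50/(1+[L]/Kd).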

[2] = target: T1, Thromboxane A2 receptor (Homo sapiens, UniProt P21731); test: Displacement of [3H]-SQ29548 from human prostanoid TP receptor expressed in CHO cells after 30 mins by liquid scintillation counting
T1 sequence (P21731 whole entry): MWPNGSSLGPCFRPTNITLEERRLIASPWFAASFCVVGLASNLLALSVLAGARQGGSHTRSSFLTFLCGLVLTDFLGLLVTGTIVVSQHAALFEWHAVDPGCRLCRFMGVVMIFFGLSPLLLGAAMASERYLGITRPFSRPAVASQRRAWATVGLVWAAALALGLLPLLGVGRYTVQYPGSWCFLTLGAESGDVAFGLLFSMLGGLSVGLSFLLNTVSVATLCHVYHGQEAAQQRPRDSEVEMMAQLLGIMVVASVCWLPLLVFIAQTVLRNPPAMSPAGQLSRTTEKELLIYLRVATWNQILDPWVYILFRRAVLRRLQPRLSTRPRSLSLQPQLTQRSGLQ

[3] = target: T2, Prostaglandin D2 receptor (Mus musculus, UniProt P70263); test: Antagonist activity at mouse prostanoid DP receptor expressed in CHO cells assessed as inhibition of PGD2-induced intracellular cAMP production; type: functional, cell-based
T2 sequence (P70263 whole entry): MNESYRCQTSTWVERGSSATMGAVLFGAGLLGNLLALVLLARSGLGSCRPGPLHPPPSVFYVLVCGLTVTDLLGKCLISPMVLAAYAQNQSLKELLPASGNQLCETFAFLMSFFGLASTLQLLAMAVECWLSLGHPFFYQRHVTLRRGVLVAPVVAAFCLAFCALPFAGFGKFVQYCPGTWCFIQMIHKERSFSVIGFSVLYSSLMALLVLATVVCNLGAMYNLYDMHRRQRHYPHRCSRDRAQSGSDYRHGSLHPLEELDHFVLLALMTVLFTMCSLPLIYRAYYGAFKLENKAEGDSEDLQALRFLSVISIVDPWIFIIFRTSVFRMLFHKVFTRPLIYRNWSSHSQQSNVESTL
Procedure, shortened: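 CHO-mDP cells were seeded at 1×10^5 cells/well and grown 2 days. They were preincubated about 10 min at 37 °C in MEM with 2 µM diclofenac, then about 10 min in MEM with 0.1% BSA, 1 mM IBMX and 2 µM diclofenac. Test compounds at various concentrations plus 10 nM PGD2 were then added for 10 min at 37 °C. Reactions were stopped with 10% TCA, extracted with tri-n-octylamine/chloroform, and cAMP was measured by EIA.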

[4] = target: Prostaglandin E2 receptor EP2 subtype (Mus musculus, UniProt Q62053); test: Displacement of [3H]PGE2 from mouse prostaglandin EP2 receptor expressed in CHO cells after 60 mins by liquid scintillation counting; type: cell-based
Procedure, shortened: (§1)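 Membranes came from CHO cells stably expressing mEP1, EP2, EP3 or EP4. They were incubated with 2.5 nM [3H]PGE2 and graded test concentrations in 10 mM KH2PO4–KOH (1 mM EDTA, 10 mM MgCl2, 100 mM NaCl, pH 6.0) at room temperature, 20 min for EP1 and 60 min for EP2–4. Reactions were filtered on GF/B, washed with ice-cold buffer, and counted by scintillation. IC50 came by regression, with Ki via Cheng–Prusoff.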

[5] = target: T3, Prostaglandin E2 receptor EP3 subtype (Mus musculus, UniProt P30557); test: Displacement of [3H]PGE2 from mouse prostaglandin EP3alpha receptor expressed in CHO cells after 60 mins by liquid scintillation counting; type: cell-based; procedure, shortened: as §1
T3 sequence (P30557 whole entry): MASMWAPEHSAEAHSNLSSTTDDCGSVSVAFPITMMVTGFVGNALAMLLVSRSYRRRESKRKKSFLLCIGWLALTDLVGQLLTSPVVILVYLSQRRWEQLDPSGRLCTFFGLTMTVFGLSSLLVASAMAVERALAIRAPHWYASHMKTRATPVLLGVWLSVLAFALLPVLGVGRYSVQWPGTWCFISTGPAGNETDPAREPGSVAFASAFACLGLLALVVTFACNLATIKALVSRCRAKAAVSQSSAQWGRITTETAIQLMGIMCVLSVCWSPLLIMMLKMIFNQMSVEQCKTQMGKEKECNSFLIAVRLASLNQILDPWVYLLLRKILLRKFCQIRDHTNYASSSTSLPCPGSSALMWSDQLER

[6] = Total clearance in rat at 1 mg/kg, iv; type: ADME, organism-based; parameters: dose 1 mg/kg, route intravenous; conditions: in vivo
Procedure, shortened: (§2)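 Fasted male rats (n = 3) received 1 mg/kg iv or 10 mg/kg po. Jugular vein blood was drawn with a heparinized syringe at pre-dose and 2 (iv only), 5, 15 and 30 min, and 1, 2, 4, 6 and 8 h. Plasma was obtained by centrifugation at 4 °C and stored at −80 °C. AUC, Cmax, T1/2, Vss and CL came from the plasma concentration–time course. BA was derived from dose-normalized AUCpo/AUCiv.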

[7] = Cmax in rat at 10 mg/kg, po; type: ADME, organism-based; parameters: dose 10 mg/kg, route oral; conditions: in vivo; procedure, shortened: as §2
[8] = Half life in rat at 1 mg/kg, iv; type: ADME, organism-based; parameters: dose 1 mg/kg, route intravenous; conditions: in vivo; procedure, shortened: as §2
[9] = target: T4, Prostaglandin E2 receptor EP1 subtype (Mus musculus, UniProt P35375); test: Displacement of [3H]PGE2 from mouse prostaglandin EP1 receptor expressed in CHO cells after 20 mins by liquid scintillation counting
T4 sequence (P35375 whole entry): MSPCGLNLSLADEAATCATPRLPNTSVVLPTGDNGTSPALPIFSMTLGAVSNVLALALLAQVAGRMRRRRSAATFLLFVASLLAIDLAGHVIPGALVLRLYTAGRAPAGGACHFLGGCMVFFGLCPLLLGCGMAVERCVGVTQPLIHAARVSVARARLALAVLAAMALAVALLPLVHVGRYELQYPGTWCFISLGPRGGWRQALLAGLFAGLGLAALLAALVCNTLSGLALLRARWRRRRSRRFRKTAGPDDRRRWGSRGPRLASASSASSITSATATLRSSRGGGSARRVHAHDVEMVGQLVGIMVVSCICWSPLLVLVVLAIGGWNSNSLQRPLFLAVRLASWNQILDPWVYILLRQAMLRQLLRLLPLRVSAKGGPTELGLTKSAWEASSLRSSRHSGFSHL

[10] = AUClast in rat at 10 mg/kg, po; type: ADME, organism-based; parameters: dose 10 mg/kg, route oral, time 0 - last; conditions: plasma; procedure, shortened: as §2
[11] = target: Prostacyclin receptor (Homo sapiens, UniProt P43119); test: Displacement of [3H]Iloprost from human prostanoid IP receptor expressed in CHO cells after 30 mins by liquid scintillation counting
[12] = Volume of distribution at steady state in rat at 1 mg/kg, iv; type: ADME, organism-based; parameters: dose 1 mg/kg, route intravenous; conditions: in vivo, read-out: Vdss; procedure, shortened: as §2
[13] = target: T2, Prostaglandin D2 receptor; test: Displacement of [3H]PGD2 from mouse prostanoid DP receptor expressed in CHO cells after 20 mins by liquid scintillation counting
[14] = Oral bioavailability in rat at 10 mg/kg; type: ADME, organism-based; conditions: in vivo; procedure, shortened: as §2
[15] = Half life in rat at 10 mg/kg, po; type: ADME, organism-based; parameters: dose 10 mg/kg, route oral; conditions: in vivo; procedure, shortened: as §2
[16] = AUClast in rat at 1 mg/kg, iv; type: ADME, organism-based; parameters: time 0 - last, dose 1 mg/kg, route intravenous; conditions: plasma; procedure, shortened: as §2
[17] = target: Prostaglandin E2 receptor EP4 subtype (Mus musculus, UniProt P32240); test: Displacement of [3H]PGE2 from mouse prostaglandin EP4 receptor expressed in CHO cells after 60 mins by liquid scintillation counting; type: cell-based; procedure, shortened: as §1
Prostaglandin E2 receptor EP4 subtype, sequence (P32240 whole entry): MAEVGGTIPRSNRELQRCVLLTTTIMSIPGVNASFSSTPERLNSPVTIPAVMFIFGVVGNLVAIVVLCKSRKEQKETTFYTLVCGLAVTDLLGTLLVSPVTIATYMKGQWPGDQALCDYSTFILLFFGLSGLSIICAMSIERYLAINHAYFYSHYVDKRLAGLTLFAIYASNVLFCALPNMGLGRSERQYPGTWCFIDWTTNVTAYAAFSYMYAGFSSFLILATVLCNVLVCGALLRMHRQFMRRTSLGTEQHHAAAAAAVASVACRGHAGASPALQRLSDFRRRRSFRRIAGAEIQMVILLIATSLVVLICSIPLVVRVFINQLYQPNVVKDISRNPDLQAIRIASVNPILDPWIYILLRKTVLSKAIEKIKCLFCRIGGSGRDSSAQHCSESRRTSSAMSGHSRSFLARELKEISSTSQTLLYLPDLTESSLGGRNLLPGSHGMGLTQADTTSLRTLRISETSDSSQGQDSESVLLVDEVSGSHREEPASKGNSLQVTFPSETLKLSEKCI

Prostaglandin E2 receptor EP2 subtype, sequence (Q62053 whole entry): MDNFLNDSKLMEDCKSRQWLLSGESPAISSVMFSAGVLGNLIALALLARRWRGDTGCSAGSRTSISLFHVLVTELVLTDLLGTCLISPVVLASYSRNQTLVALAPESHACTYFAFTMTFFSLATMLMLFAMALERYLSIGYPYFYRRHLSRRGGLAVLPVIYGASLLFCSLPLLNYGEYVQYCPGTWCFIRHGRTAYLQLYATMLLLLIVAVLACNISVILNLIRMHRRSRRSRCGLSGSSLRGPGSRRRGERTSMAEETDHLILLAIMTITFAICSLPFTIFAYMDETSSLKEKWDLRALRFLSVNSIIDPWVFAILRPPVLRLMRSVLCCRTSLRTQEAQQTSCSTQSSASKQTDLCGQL
Prostacyclin receptor, sequence (P43119 whole entry): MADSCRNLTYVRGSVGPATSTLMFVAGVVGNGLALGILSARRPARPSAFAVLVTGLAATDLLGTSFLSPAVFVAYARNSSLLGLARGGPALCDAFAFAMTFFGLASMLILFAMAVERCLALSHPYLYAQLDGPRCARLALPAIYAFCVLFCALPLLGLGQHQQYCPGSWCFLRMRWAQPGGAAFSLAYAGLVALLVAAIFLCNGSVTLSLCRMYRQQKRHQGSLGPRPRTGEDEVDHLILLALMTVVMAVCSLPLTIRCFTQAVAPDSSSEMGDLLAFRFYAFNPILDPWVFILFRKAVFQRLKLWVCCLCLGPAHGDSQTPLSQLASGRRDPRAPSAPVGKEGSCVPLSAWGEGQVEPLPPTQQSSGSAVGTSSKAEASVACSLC
Prostaglandin F2-alpha receptor, sequence (P43117 whole entry): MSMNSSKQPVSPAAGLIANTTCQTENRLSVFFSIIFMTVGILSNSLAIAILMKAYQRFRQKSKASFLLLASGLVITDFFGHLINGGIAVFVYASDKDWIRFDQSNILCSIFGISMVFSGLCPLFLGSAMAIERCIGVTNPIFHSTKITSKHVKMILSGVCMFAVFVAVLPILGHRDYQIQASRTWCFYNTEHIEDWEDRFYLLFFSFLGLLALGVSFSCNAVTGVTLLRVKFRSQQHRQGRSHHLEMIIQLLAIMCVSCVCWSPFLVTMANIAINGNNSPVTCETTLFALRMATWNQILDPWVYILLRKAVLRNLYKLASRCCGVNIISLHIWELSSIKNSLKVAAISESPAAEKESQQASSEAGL

Ki [1]: > 10000 nM | Ki [2]: > 10000 nM | IC50 [3]: 4.6 nM | Ki [4]: 170 nM | Ki [5]: > 10000 nM | clearance [6]: 3.3 mL/min/kg | Cmax [7]: 8700 ng/mL | half-life [8]: 3.1 h | Ki [9]: > 10000 nM | AUC(0-t) [10]: 28800 ng·h/mL | Ki [11]: 2600 nM | Vd [12]: 0.61 L/kg | Ki [13]: 31 nM | bioavailability [14]: 62% | half-life [15]: 5.2 h | AUC(0-t) [16]: 4600 ng·h/mL | Ki [17]: > 10000 nM
SMILES: Cc1ccc(CC(=O)O)cc1NC(=O)c1ccc(OC[C@@H]2CN(C)c3ccccc3O2)cc1C
